Results gathered from unrelated publications.
Lines come from different studies, so protocols differ.
JAK2: Tyrosine-protein kinase JAK2 (JAK2, Homo sapiens, UniProt O60674)
JAK2 JH1: Tyrosine-protein kinase JAK2, JH1 (JAK2, Homo sapiens, UniProt O60674)

O=c1[nH]c2ccccc2n1C1CCN(Cc2ccc(-c3[nH]c4cc5ncnc5cc4nc3-c3ccccc3)cc2)CC1
remaining signal (JAK2; cell-free assay; 0.5 µM): 104%

Nc1ncc(-c2nc(N3CCOCC3)nc(N3CCOCC3)n2)c(C(F)F)n1
remaining binding (JAK2 JH1; binding, competition with immobilised ligand; 10 µM): 65%

Cn1cncc1[C@](O)(COc1ccc(C#N)cc1-c1ccc(OC(F)(F)F)cc1)c1ccc(C#N)cc1
remaining binding (JAK2 JH1; cell-free assay, competition with immobilised ligand; 1 µM): 91%

Cn1cc(-c2cccc(N3CCc4c(sc5c4CC(C)(C)C5)C3=O)c2CO)cc(Nc2ccncn2)c1=O
inhibition (JAK2; enzyme activity, inhibitor; 1 µM): -5%

N#CC1(c2ccccn2)CCN(Cc2cc(C(=O)O)c(=O)n3ccccc23)CC1
remaining binding (JAK2 JH1; cell-free assay, competition with immobilised ligand; 1 µM): 96%

COc1ncccc1-c1cnn2ccc(N3CCN(C(=O)OC(C)C)CC3)nc12
remaining binding (JAK2; binding, competition with immobilised ligand; 1 µM): 89%

C#Cc1n[nH]c2c(-c3cn(C(C)c4ccccn4)c(=O)[nH]c3=O)cc(F)cc12 (stereo not drawn)
inhibition (JAK2; enzyme activity, inhibitor; 1 µM): -4.2%

CC(C)(C)c1cc(C=C(C#N)C#N)cc(Br)c1O
remaining activity (JAK2; enzyme activity, inhibitor; 0.5 µM): 107%

Cn1cc(-c2cc(F)cc(N3CCn4c(cc5c4CCCC5)C3=O)c2CO)cc(Nc2ccc(N3CCN(C4COC4)CC3)cn2)c1=O
inhibition (JAK2; enzyme activity, inhibitor; 0.1 µM): 8%
